In brackets after ≈: the same amount, converted by molar mass.
How the values were obtained:
Staphylococcus aureus [1] = test: Antibacterial activity against 10^5 CFU/mL Staphylococcus aureus MTCC 96 after 24 hrs by disc diffusion technique; assay type: functional
In short: (§1)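 Disc diffusion on Mueller–Hinton agar poured 5 mm deep. The surface was swabbed with a 10⁵ CFU/mL […] suspension. Filter-paper discs 6.25 mm in diameter were soaked in compound in DMSO and placed on the agar. Plates were incubated 24 h at 37 ± 1 °C, and the inhibition zone was measured in mm. A DMSO disc served as blank.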

Staphylococcus aureus [2] = test: Antibacterial activity against 10^5 CFU/mL Staphylococcus aureus MTCC 96 after 24 hrs by agar streak dilution method; assay type: functional; details: MTCC 96, 24 h
In short: (§2)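 Agar streak dilution. Stock 100 µg/mL in DMSO; graded amounts were mixed into molten nutrient agar and poured at 4–5 mm depth. Plates carried serial dilutions over […]. About 10⁵ CFU/mL of each bacterium was applied, and plates were incubated at 37 ± 1 °C for 24 h. MIC was read from the dilution series.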

Bacillus cereus [3] = test: Antibacterial activity against 10^5 CFU/mL Bacillus cereus MTCC 619 after 24 hrs by disc diffusion technique; assay type: functional; in short: as §1
Bacillus cereus [4] = test: Antibacterial activity against 10^5 CFU/mL Bacillus cereus MTCC 619 after 24 hrs by agar streak dilution method; assay type: functional; details: MTCC 619, 24 h; in short: as §2
DU-145 = test: Cytotoxicity against […] human DU145 cells after 48 hrs by SRB assay; assay type: functional; details: DU-145, 48 h
In short: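 SRB assay in DU-145 cells grown in RPMI 1640 with 10% FBS and 2 mM L-glutamine. Cells were plated and held 24 h before addition of four 10-fold concentrations. After 48 h, cells were TCA-fixed, stained with 0.4% SRB and read at 540 nm. GI50, TGI and LC50 were derived against time-zero and control wells; each value is the mean of three experiments.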

Escherichia coli [5] = test: Antibacterial activity against 10^5 CFU/mL Escherichia coli MTCC 739 after 24 hrs by disc diffusion technique; assay type: functional; in short: as §1
Escherichia coli [6] = test: Antibacterial activity against 10^5 CFU/mL Escherichia coli MTCC 739 after 24 hrs by agar streak dilution method; assay type: functional; details: MTCC 739, 24 h; in short: as §2
Pseudomonas aeruginosa [7] = test: Antibacterial activity against 10^5 CFU/mL Pseudomonas aeruginosa MTCC 741 after 24 hrs by disc diffusion technique; assay type: functional; in short: as §1
Pseudomonas aeruginosa [8] = test: Antibacterial activity against 10^5 CFU/mL Pseudomonas aeruginosa MTCC 741 after 24 hrs by agar streak dilution method; assay type: functional; details: MTCC 741, 24 h; in short: as §2
Klebsiella pneumoniae [9] = test: Antibacterial activity against 10^5 CFU/mL Klebsiella pneumoniae MTCC 109 after 24 hrs by disc diffusion technique; assay type: functional; in short: as §1
Klebsiella pneumoniae [10] = test: Antibacterial activity against 10^5 CFU/mL Klebsiella pneumoniae MTCC 109 after 24 hrs by agar streak dilution method; assay type: functional; details: MTCC 109, 24 h; in short: as §2
Salmonella typhi [11] = test: Antibacterial activity against 10^5 CFU/mL Salmonella typhi MTCC 733 after 24 hrs by disc diffusion technique; assay type: functional, Salmonella enterica subsp. enterica serovar Typhi
In short: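 Disc diffusion. Mueller-Hinton agar autoclaved 120 °C 30 min, poured 5 mm deep. Surface swabbed with 10⁵ CFU/mL suspension […]. 6.25 mm filter-paper discs soaked in compound in DMSO; DMSO-only disc as blank. Incubated 37 ± 1 °C, 24 h for bacteria or 48 h for fungi. Ciprofloxacin and ketoconazole discs as reference drugs. Inhibition zone measured in mm.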

Salmonella typhi [12] = test: Antibacterial activity against 10^5 CFU/mL Salmonella typhi MTCC 733 after 24 hrs by agar streak dilution method; assay type: functional, Salmonella enterica subsp. enterica serovar Typhi; details: Salmonella enterica, MTCC 733, 24 h
Proteus vulgaris [13] = test: Antibacterial activity against 10^5 CFU/mL Proteus vulgaris MTCC 1771 after 24 hrs by disc diffusion technique; assay type: functional; in short: as §1
Proteus vulgaris [14] = test: Antibacterial activity against 10^5 CFU/mL Proteus vulgaris MTCC 1771 after 24 hrs by agar streak dilution method; assay type: functional; details: MTCC 1771, 24 h; in short: as §2
Shigella flexneri [15] = test: Antibacterial activity against 10^5 CFU/mL Shigella flexneri MTCC 1457 after 24 hrs by disc diffusion technique; assay type: functional; in short: as §1
Shigella flexneri [16] = test: Antibacterial activity against 10^5 CFU/mL Shigella flexneri MTCC 1457 after 24 hrs by agar streak dilution method; assay type: functional; details: MTCC 1457, 24 h; in short: as §2
Aspergillus niger [17] = test: Antifungal activity against 10^5 CFU/mL Aspergillus niger MTCC 282 after 48 hrs by disc diffusion technique; assay type: functional
Aspergillus niger [18] = test: Antifungal activity against 10^5 CFU/mL Aspergillus niger MTCC 282 after 48 hrs by agar streak dilution method; assay type: functional; details: MTCC 282, 48 h
In short: (§3)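 Agar streak dilution for fungi. Stock 100 µg/mL in DMSO; graded amounts were mixed into molten Sabouraud dextrose agar and poured at 4–5 mm depth. Serial dilutions ran over […]. About 10⁵ CFU/mL inoculum was applied, with incubation at 37 ± 1 °C for 48 h. MIC was read from the dilution series.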

Aspergillus fumigatus [19] = test: Antifungal activity against 10^5 CFU/mL Aspergillus fumigatus MTCC 343 after 48 hrs by disc diffusion technique; assay type: functional
Aspergillus fumigatus [20] = test: Antifungal activity against 10^5 CFU/mL Aspergillus fumigatus MTCC 343 after 48 hrs by agar streak dilution method; assay type: functional; details: MTCC 343, 48 h; in short: as §3
Aspergillus clavatus [21] = test: Antifungal activity against 10^5 CFU/mL Aspergillus clavatus MTCC 1323 after 48 hrs by disc diffusion technique; assay type: functional
Aspergillus clavatus [22] = test: Antifungal activity against 10^5 CFU/mL Aspergillus clavatus MTCC 1323 after 48 hrs by agar streak dilution method; assay type: functional; details: MTCC 1323, 48 h; in short: as §3
Candida albicans [23] = test: Antifungal activity against 10^5 CFU/mL Candida albicans MTCC 183 after 48 hrs by disc diffusion technique; assay type: functional
Candida albicans [24] = test: Antifungal activity against 10^5 CFU/mL Candida albicans MTCC 183 after 48 hrs by agar streak dilution method; assay type: functional; details: MTCC 183, 48 h; in short: as §3

SMILES | inhibition zone (IZ) (Staphylococcus aureus [1]) [mm] | MIC (Staphylococcus aureus [2]) [µg/mL] | inhibition zone (IZ) (Bacillus cereus [3]) [mm] | MIC (Bacillus cereus [4]) [µg/mL] | GI50 (DU-145) [µM] | LC50 (concentration giving 50% net cell kill relative to time zero) (DU-145) [µM] | TGI (DU-145) [µM] | inhibition zone (IZ) (Escherichia coli [5]) [mm] | MIC (Escherichia coli [6]) [µg/mL] | inhibition zone (IZ) (Pseudomonas aeruginosa [7]) [mm] | MIC (Pseudomonas aeruginosa [8]) [µg/mL] | inhibition zone (IZ) (Klebsiella pneumoniae [9]) [mm] | MIC (Klebsiella pneumoniae [10]) [µg/mL] | inhibition zone (IZ) (Salmonella typhi [11]) [mm] | MIC (Salmonella typhi [12]) [µg/mL] | inhibition zone (IZ) (Proteus vulgaris [13]) [mm] | MIC (Proteus vulgaris [14]) [µg/mL] | inhibition zone (IZ) (Shigella flexneri [15]) [mm] | MIC (Shigella flexneri [16]) [µg/mL] | inhibition zone (IZ) (Aspergillus niger [17]) [mm] | other results
N#Cc1ccc(Nc2nc(Oc3ccnc4ccccc34)nc(N3CCN(c4ncccn4)CC3)n2)cc1C(F)(F)F | 21 | 100 (≈ 175 µM) | 21 | 50 (≈ 87.6 µM) | 85.2 | > 100 | > 100 | 18 | 100 (≈ 175 µM) | 16 | 100 (≈ 175 µM) | 17 | 100 (≈ 175 µM) | 16 | 100 (≈ 175 µM) | 18 | 100 (≈ 175 µM) | 17 | 100 (≈ 175 µM) | 11 | MIC (Aspergillus niger [18]): 100 µg/mL (≈ 175 µM); inhibition zone (IZ) (Aspergillus fumigatus [19]): 13 mm; MIC (Aspergillus fumigatus [20]): 100 µg/mL (≈ 175 µM); inhibition zone (IZ) (Aspergillus clavatus [21]): 11 mm; MIC (Aspergillus clavatus [22]): 100 µg/mL (≈ 175 µM); inhibition zone (IZ) (Candida albicans [23]): 13 mm; MIC (Candida albicans [24]): 100 µg/mL (≈ 175 µM)
N#Cc1ccc(Nc2nc(Oc3ccnc4ccccc34)nc(N3CCN(Cc4ccccc4)CC3)n2)cc1C(F)(F)F | 22 | 100 (≈ 172 µM) | 22 | 100 (≈ 172 µM) | > 100 | > 100 | > 100 | 14 | 100 (≈ 172 µM) | 15 | 100 (≈ 172 µM) | <10 | 100 (≈ 172 µM) | 14 | 100 (≈ 172 µM) | 16 | 100 (≈ 172 µM) | 11 | 100 (≈ 172 µM) | <10 | MIC (Aspergillus niger [18]): 100 µg/mL (≈ 172 µM); inhibition zone (IZ) (Aspergillus fumigatus [19]): <10 mm; MIC (Aspergillus fumigatus [20]): 100 µg/mL (≈ 172 µM); inhibition zone (IZ) (Aspergillus clavatus [21]): 12 mm; MIC (Aspergillus clavatus [22]): 100 µg/mL (≈ 172 µM); inhibition zone (IZ) (Candida albicans [23]): <10 mm; MIC (Candida albicans [24]): 100 µg/mL (≈ 172 µM)
N#Cc1ccc(Nc2nc(Oc3ccnc4ccccc34)nc(N3CCC(Cc4ccccc4)CC3)n2)cc1C(F)(F)F | 24 | 100 (≈ 172 µM) | 22 | 50 (≈ 86 µM) | > 100 | > 100 | > 100 | 14 | 100 (≈ 172 µM) | 19 | 100 (≈ 172 µM) | 16 | 100 (≈ 172 µM) | 16 | 100 (≈ 172 µM) | 17 | 100 (≈ 172 µM) | 14 | 100 (≈ 172 µM) | <10 | MIC (Aspergillus niger [18]): 100 µg/mL (≈ 172 µM); inhibition zone (IZ) (Aspergillus fumigatus [19]): <10 mm; MIC (Aspergillus fumigatus [20]): 100 µg/mL (≈ 172 µM); inhibition zone (IZ) (Aspergillus clavatus [21]): 14 mm; MIC (Aspergillus clavatus [22]): 100 µg/mL (≈ 172 µM); inhibition zone (IZ) (Candida albicans [23]): 15 mm; MIC (Candida albicans [24]): 100 µg/mL (≈ 172 µM)
N#Cc1ccc(Nc2nc(Oc3ccnc4ccccc34)nc(N3CCN(C(c4ccccc4)c4ccccc4)CC3)n2)cc1C(F)(F)F | 21 | 50 (≈ 75.9 µM) | 22 | 25 (≈ 38 µM) | > 100 | > 100 | > 100 | 19 | 100 (≈ 152 µM) | 19 | 100 (≈ 152 µM) | 17 | 100 (≈ 152 µM) | 19 | 100 (≈ 152 µM) | 19 | 100 (≈ 152 µM) | 21 | 100 (≈ 152 µM) | 14 | MIC (Aspergillus niger [18]): 100 µg/mL (≈ 152 µM); inhibition zone (IZ) (Aspergillus fumigatus [19]): 20 mm; MIC (Aspergillus fumigatus [20]): 100 µg/mL (≈ 152 µM); inhibition zone (IZ) (Aspergillus clavatus [21]): 16 mm; MIC (Aspergillus clavatus [22]): 100 µg/mL (≈ 152 µM); inhibition zone (IZ) (Candida albicans [23]): 15 mm; MIC (Candida albicans [24]): 100 µg/mL (≈ 152 µM)
